ChEMBL document CHEMBL5376013, “Design, synthesis and biological evaluation of novel morpholinopyrimidine-5-carbonitrile derivatives as dual PI3K/mTOR inhibitors” (RSC Med Chem, 2024)

How the values were obtained:
Format in all cases: functional
Conditions in all cases: read-out: GI
HL-60 = experiment: Antitumor activity against human HL-60 cells assessed as growth inhibition at 10 uM relative to control
Summary of the method: (§1)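 After drug addition, plates were incubated 48 h at 37 °C under 5% CO2. Adherent cells were fixed with cold TCA (10% final, 60 min, 4 °C) and suspension cells with 16% final TCA. Staining used 0.4% SRB in 1% acetic acid, solubilized in 10 mM trizma, read at A515. Percent growth was calculated from time-zero, control and treated absorbances.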

K562 = experiment: Antitumor activity against human K562 cells assessed as growth inhibition at 10 uM relative to control; summary of the method: as §1
MOLT-4 = experiment: Antitumor activity against human MOLT-4 cells assessed as growth inhibition at 10 uM relative to control; summary of the method: as §1
SR = experiment: Antitumor activity against human SR cells assessed as growth inhibition at 10 uM relative to control
Summary of the method: (§2)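 Drug exposure 48 h at 37 °C, 5% CO2. Adherent cells fixed with cold TCA (10% final), suspension cells with TCA (16% final). Stained with 0.4% SRB in 1% acetic acid, dissolved in 10 mM Tris, A515. Growth relative to time-zero and untreated control.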

A549 = experiment: Antitumor activity against human A549 cells assessed as growth inhibition at 10 uM relative to control; summary of the method: as §1
EKVX = experiment: Antitumor activity against human EKVX cells assessed as growth inhibition at 10 uM relative to control; summary of the method: as §1
HOP-62 = experiment: Antitumor activity against human HOP-62 cells assessed as growth inhibition at 10 uM relative to control; summary of the method: as §1
HOP-92 = experiment: Antitumor activity against human HOP-92 cells assessed as growth inhibition at 10 uM relative to control; summary of the method: as §1
NCI-H226 = experiment: Antitumor activity against human NCI-H226 cells assessed as growth inhibition at 10 uM relative to control; summary of the method: as §1
NCI-H23 = experiment: Antitumor activity against human NCI-H23 cells assessed as growth inhibition at 10 uM relative to control; summary of the method: as §1
NCI-H322M = experiment: Antitumor activity against human NCI-H322M cells assessed as growth inhibition at 10 uM relative to control; summary of the method: as §1
NCI-H522 = experiment: Antitumor activity against human NCI-H522 cells assessed as growth inhibition at 10 uM relative to control; summary of the method: as §1
COLO 205 = experiment: Antitumor activity against human COLO 205 cells assessed as growth inhibition at 10 uM relative to control; summary of the method: as §1
HCC 2998 = experiment: Antitumor activity against human HCC 2998 cells assessed as growth inhibition at 10 uM relative to control; summary of the method: as §1
HCT-116 = experiment: Antitumor activity against human HCT-116 cells assessed as growth inhibition at 10 uM relative to control; summary of the method: as §1
HCT-15 = experiment: Antitumor activity against human HCT-15 cells assessed as growth inhibition at 10 uM relative to control; summary of the method: as §1
SF-268 = experiment: Antitumor activity against human SF-268 cells assessed as growth inhibition at 10 uM relative to control; summary of the method: as §1
SF-295 = experiment: Antitumor activity against human SF-295 cells assessed as growth inhibition at 10 uM relative to control; summary of the method: as §1
SF-539 = experiment: Antitumor activity against human SF-539 cells assessed as growth inhibition at 10 uM relative to control; summary of the method: as §1
SNB-19 = experiment: Antitumor activity against human SNB-19 cells assessed as growth inhibition at 10 uM relative to control; summary of the method: as §2
SNB-75 = experiment: Antitumor activity against human SNB-75 cells assessed as growth inhibition at 10 uM relative to control; summary of the method: as §2
U-251 = experiment: Antitumor activity against human U-251 cells assessed as growth inhibition at 10 uM relative to control; summary of the method: as §2
LOX IMVI = experiment: Antitumor activity against human LOX IMVI cells assessed as growth inhibition at 10 uM relative to control; summary of the method: as §1
M14 = experiment: Antitumor activity against human M14 cells assessed as growth inhibition at 10 uM relative to control; summary of the method: as §1
MDA-MB-435 = experiment: Antitumor activity against human MDA-MB-435 cells assessed as growth inhibition at 10 uM relative to control; summary of the method: as §1
SK-MEL-2 = experiment: Antitumor activity against human SK-MEL-2 cells assessed as growth inhibition at 10 uM relative to control; summary of the method: as §1
SK-MEL-5 = experiment: Antitumor activity against human SK-MEL-5 cells assessed as growth inhibition at 10 uM relative to control; summary of the method: as §2
UACC-257 = experiment: Antitumor activity against human UACC-257 cells assessed as growth inhibition at 10 uM relative to control; summary of the method: as §2
IGROV-1 = experiment: Antitumor activity against human IGROV-1 cells assessed as growth inhibition at 10 uM relative to control; summary of the method: as §1
OVCAR-3 = experiment: Antitumor activity against human OVCAR-3 cells assessed as growth inhibition at 10 uM relative to control; summary of the method: as §1
OVCAR-4 = experiment: Antitumor activity against human OVCAR-4 cells assessed as growth inhibition at 10 uM relative to control; summary of the method: as §1
OVCAR-5 = experiment: Antitumor activity against human OVCAR-5 cells assessed as growth inhibition at 10 uM relative to control; summary of the method: as §1
OVCAR-8 = experiment: Antitumor activity against human OVCAR-8 cells assessed as growth inhibition at 10 uM relative to control; summary of the method: as §1
SK-OV-3 = experiment: Antitumor activity against human SK-OV-3 cells assessed as growth inhibition at 10 uM relative to control; summary of the method: as §2
786-0 = experiment: Antitumor activity against human 786-0 cells assessed as growth inhibition at 10 uM relative to control; summary of the method: as §1
A498 = experiment: Antitumor activity against human A498 cells assessed as growth inhibition at 10 uM relative to control; summary of the method: as §1
CAKI-1 = experiment: Antitumor activity against human CAKI-1 cells assessed as growth inhibition at 10 uM relative to control; summary of the method: as §1
RXF 393 = experiment: Antitumor activity against human RXF 393 cells assessed as growth inhibition at 10 uM relative to control; summary of the method: as §1
TK-10 = experiment: Antitumor activity against human TK-10 cells assessed as growth inhibition at 10 uM relative to control; summary of the method: as §2
UO-31 = experiment: Antitumor activity against human UO-31 cells assessed as growth inhibition at 10 uM relative to control; summary of the method: as §2
PC-3 = experiment: Antitumor activity against human PC-3 cells assessed as growth inhibition at 10 uM relative to control; summary of the method: as §1
DU-145 = experiment: Antitumor activity against human DU-145 cells assessed as growth inhibition at 10 uM relative to control; summary of the method: as §1
MCF7 = experiment: Antitumor activity against human MCF7 cells assessed as growth inhibition at 10 uM relative to control; summary of the method: as §1
MDA-MB-231 = experiment: Antitumor activity against human MDA-MB-231 cells assessed as growth inhibition at 10 uM relative to control; summary of the method: as §1
Hs-578T = experiment: Antitumor activity against human Hs-578T cells assessed as growth inhibition at 10 uM relative to control; summary of the method: as §1
BT-549 = experiment: Antitumor activity against human BT-549 cells assessed as growth inhibition at 10 uM relative to control; summary of the method: as §1

Structure (SMILES): Cc1cc(C)n(-c2nc(-c3ccc(Cl)cc3)c(C#N)c(N3CCOCC3)n2)n1
- inhibition of growth at 10 µM (HL-60): < 1%
- inhibition of growth at 10 µM (K562): < 1%
- inhibition of growth at 10 µM (MOLT-4): 13.3%
- inhibition of growth at 10 µM (SR): < 1%
- inhibition of growth at 10 µM (A549): < 1%
- inhibition of growth at 10 µM (EKVX): 34.9%
- inhibition of growth at 10 µM (HOP-62): 19.9%
- inhibition of growth at 10 µM (HOP-92): 24.7%
- inhibition of growth at 10 µM (NCI-H226): 14%
- inhibition of growth at 10 µM (NCI-H23): 16%
- inhibition of growth at 10 µM (NCI-H322M): < 1%
- inhibition of growth at 10 µM (NCI-H522): 14.3%
- inhibition of growth at 10 µM (COLO 205): 18.9%
- inhibition of growth at 10 µM (HCC 2998): < 1%
- inhibition of growth at 10 µM (HCT-116): 17%
- inhibition of growth at 10 µM (HCT-15): < 1%
- inhibition of growth at 10 µM (SF-268): 14.4%
- inhibition of growth at 10 µM (SF-295): < 1%
- inhibition of growth at 10 µM (SF-539): 16%
- inhibition of growth at 10 µM (SNB-19): 14.2%
- inhibition of growth at 10 µM (SNB-75): 40.1%
- inhibition of growth at 10 µM (U-251): < 1%
- inhibition of growth at 10 µM (LOX IMVI): 20.1%
- inhibition of growth at 10 µM (M14): < 1%
- inhibition of growth at 10 µM (MDA-MB-435): < 1%
- inhibition of growth at 10 µM (SK-MEL-2): < 1%
- inhibition of growth at 10 µM (SK-MEL-5): 14.5%
- inhibition of growth at 10 µM (UACC-257): < 1%
- inhibition of growth at 10 µM (IGROV-1): 23.4%
- inhibition of growth at 10 µM (OVCAR-3): 12.1%
- inhibition of growth at 10 µM (OVCAR-4): < 1%
- inhibition of growth at 10 µM (OVCAR-5): < 1%
- inhibition of growth at 10 µM (OVCAR-8): < 1%
- inhibition of growth at 10 µM (SK-OV-3): 15.2%
- inhibition of growth at 10 µM (786-0): 15.2%
- inhibition of growth at 10 µM (A498): 46.3%
- inhibition of growth at 10 µM (CAKI-1): 28.1%
- inhibition of growth at 10 µM (RXF 393): 30.5%
- inhibition of growth at 10 µM (TK-10): < 1%
- inhibition of growth at 10 µM (UO-31): 45.2%
- inhibition of growth at 10 µM (PC-3): < 1%
- inhibition of growth at 10 µM (DU-145): < 1%
- inhibition of growth at 10 µM (MCF7): < 16%
- inhibition of growth at 10 µM (MDA-MB-231): 28.8%
- inhibition of growth at 10 µM (Hs-578T): 12.3%
- inhibition of growth at 10 µM (BT-549): 30.5%
